Measurements published in ChEMBL document CHEMBL1138544, “Solution-phase parallel synthesis and evaluation of anticonvulsant activity of N-substituted-3,4-dihydroisoquinoline-2(1H)-carboxamides” (2009).

Columns and labels:
[1] = test system: Mus musculus; assay: Anticonvulsant activity against audiogenic clonus seizures in ip dosed DBA/2 mouse epilepsy model administered 30 mins before auditory simulation; type: functional; conditions: DBA/2, ip
Summary of the method: (§1)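 DBA/2 mice (sound-seizure susceptible), 8e12 g, 22e25 days old, either sex, groups of 10. Vehicle or each dose given 30 min before auditory stimulation. Latency to and incidence of each seizure phase scored. ED50 for each phase taken from dose-response curves fitted by the Litchfield and Wilcoxon method.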

[2] = test system: Mus musculus; assay: Anticonvulsant activity against audiogenic tonus seizures in ip dosed DBA/2 mouse epilepsy model administered 30 mins before auditory simulation; type: functional; conditions: DBA/2, ip; summary of the method: as §1

SMILES: CCNC(=O)N1CCc2cc(OC)c(OC)cc2C1c1ccc(F)cc1 (centres undefined)
- ED50 [1]: > 35 mg/kg
- ED50 [2]: > 35 mg/kg

SMILES: COc1cc2c(cc1OC)C(c1ccc(Br)cc1)N(C(=O)NC1CCCCC1)CC2 (centres undefined)
- ED50 [1]: > 35 mg/kg
- ED50 [2]: 19.3 mg/kg

SMILES: CCCNC(=O)N1CCc2cc(OC)c(OC)cc2C1c1ccc(Cl)cc1 (centres undefined)
- ED50 [1]: > 35 mg/kg
- ED50 [2]: 23.4 mg/kg

SMILES: COc1cc2c(cc1OC)C(c1ccccc1)N(C(=O)NC(C)C)CC2 (centres undefined)
- ED50 [1]: > 35 mg/kg
- ED50 [2]: > 35 mg/kg

SMILES: CCCNC(=O)N1CCc2cc(OC)c(OC)cc2C1c1ccccc1 (centres undefined)
- ED50 [1]: > 35 mg/kg
- ED50 [2]: 18.1 mg/kg

SMILES: COc1cc2c(cc1OC)C(c1ccc(F)cc1)N(C(=O)NC1CCCCC1)CC2 (centres undefined)
- ED50 [1]: > 35 mg/kg
- ED50 [2]: > 35 mg/kg

SMILES: COc1cc2c(cc1OC)C(c1ccccc1)N(C(=O)NC1CCCCC1)CC2 (centres undefined)
- ED50 [1]: 26.9 mg/kg
- ED50 [2]: 9.38 mg/kg

SMILES: CCNC(=O)N1CCc2cc(OC)c(OC)cc2C1c1ccc(Br)cc1 (centres undefined)
- ED50 [1]: > 35 mg/kg
- ED50 [2]: > 35 mg/kg

SMILES: CCCCNC(=O)N1CCc2cc(OC)c(OC)cc2C1c1ccc(Cl)cc1 (centres undefined)
- ED50 [1]: > 35 mg/kg
- ED50 [2]: 16.5 mg/kg

SMILES: COc1cc2c(cc1OC)C(c1ccc(F)cc1)N(C(=O)NC(C)(C)C)CC2 (centres undefined)
- ED50 [1]: > 35 mg/kg
- ED50 [2]: 18.7 mg/kg

SMILES: COc1cc2c(cc1OC)C(c1ccc(Cl)cc1)N(C(C)=O)CC2 (centres undefined)
- ED50 [1]: 2.25 mg/kg
- ED50 [2]: 1.22 mg/kg

SMILES: COc1cc2c(cc1OC)C(c1ccc(Cl)cc1)N(C(=O)NC(C)(C)C)CC2 (centres undefined)
- ED50 [1]: 30.6 mg/kg
- ED50 [2]: 13.8 mg/kg

SMILES: COc1cc2c(cc1OC)C(c1ccc(Br)cc1)N(C(=O)NC(C)(C)C)CC2 (centres undefined)
- ED50 [1]: > 35 mg/kg
- ED50 [2]: 16.9 mg/kg

SMILES: COc1cc2c(cc1OC)C(c1ccccc1)N(C(=O)NC1CCCC1)CC2 (centres undefined)
- ED50 [1]: > 35 mg/kg
- ED50 [2]: 15.1 mg/kg

SMILES: COc1cc2c(cc1OC)C(c1ccc(Br)cc1)N(C(=O)NC(C)C)CC2 (centres undefined)
- ED50 [1]: > 35 mg/kg
- ED50 [2]: 23.6 mg/kg

SMILES: COc1cc2c(cc1OC)C(c1ccc(F)cc1)N(C(=O)NC1CCCC1)CC2 (centres undefined)
- ED50 [1]: 27.7 mg/kg
- ED50 [2]: 7.24 mg/kg

SMILES: CCCC(CCC)C(=O)O [VALPROIC ACID]
- ED50 [1]: 20.3 mg/kg
- ED50 [2]: 9.9 mg/kg

SMILES: CCNC(=O)N1CCc2cc(OC)c(OC)cc2C1c1ccccc1 (centres undefined)
- ED50 [1]: 32.5 mg/kg
- ED50 [2]: 11.9 mg/kg

SMILES: CCCCNC(=O)N1CCc2cc(OC)c(OC)cc2C1c1ccc(Br)cc1 (centres undefined)
- ED50 [1]: > 35 mg/kg
- ED50 [2]: 15.5 mg/kg

SMILES: COc1cc2c(cc1OC)C(c1ccc(F)cc1)N(C(=O)NC(C)C)CC2 (centres undefined)
- ED50 [1]: > 35 mg/kg
- ED50 [2]: 17.3 mg/kg

SMILES: COc1cc2c(cc1OC)C(c1ccc(Br)cc1)N(C(=O)NC1CCCC1)CC2 (centres undefined)
- ED50 [1]: > 35 mg/kg
- ED50 [2]: 14.7 mg/kg

SMILES: CCCCNC(=O)N1CCc2cc(OC)c(OC)cc2C1c1ccc(F)cc1 (centres undefined)
- ED50 [1]: > 35 mg/kg
- ED50 [2]: 13.7 mg/kg

SMILES: COc1cc2c(cc1OC)C(c1ccc(Br)cc1)N(C(=O)CN1CCCCC1)CC2 (centres undefined)
- ED50 [1]: 5.99 mg/kg
- ED50 [2]: 3.86 mg/kg

SMILES: COc1cc2c(cc1OC)C(c1ccc(Cl)cc1)N(C(=O)NC1CCCC1)CC2 (centres undefined)
- ED50 [1]: > 35 mg/kg
- ED50 [2]: 12.1 mg/kg

SMILES: COc1cc2c(cc1OC)C(c1ccc(Cl)cc1)N(C(=O)NC(C)C)CC2 (centres undefined)
- ED50 [1]: > 35 mg/kg
- ED50 [2]: 26.1 mg/kg

SMILES: NCC1(CC(=O)O)CCCCC1 [GABAPENTIN]
- ED50 [1]: > 35 mg/kg
- ED50 [2]: 21.5 mg/kg

SMILES: CCCCNC(=O)N1CCc2cc(OC)c(OC)cc2C1c1ccccc1 (centres undefined)
- ED50 [1]: 31.7 mg/kg
- ED50 [2]: 11 mg/kg

SMILES: CCNC(=O)N1CCc2cc(OC)c(OC)cc2C1c1ccc(Cl)cc1 (centres undefined)
- ED50 [1]: 30.4 mg/kg
- ED50 [2]: 14.2 mg/kg

SMILES: CCCNC(=O)N1CCc2cc(OC)c(OC)cc2C1c1ccc(Br)cc1 (centres undefined)
- ED50 [1]: > 35 mg/kg
- ED50 [2]: 31.2 mg/kg

SMILES: COc1cc2c(cc1OC)C(c1ccc(Cl)cc1)N(C(=O)NC1CCCCC1)CC2 (centres undefined)
- ED50 [1]: > 35 mg/kg
- ED50 [2]: 14.2 mg/kg

SMILES: COc1cc2c(cc1OC)C(c1ccccc1)N(C(=O)NC(C)(C)C)CC2 (centres undefined)
- ED50 [1]: 27.5 mg/kg
- ED50 [2]: 13.9 mg/kg

SMILES: CCCNC(=O)N1CCc2cc(OC)c(OC)cc2C1c1ccc(F)cc1 (centres undefined)
- ED50 [1]: > 35 mg/kg
- ED50 [2]: 26.9 mg/kg
